Results as given in ChEMBL document CHEMBL2177068, “Modeling cellular pharmacokinetics of 14- and 15-membered macrolides with physicochemical properties” (J Med Chem, 2011).

How the values were obtained:
[1] = Cellular uptake in human PMNC assessed as compound retention at 3 to 20 uM incubated for 3 hrs followed by drug washout measured after 3 hrs by LC-MS/MS analysis relative to initial drug accumulation; type: ADME
In short: (§1)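 Cells loaded 3 h with 3-20 μM macrolide, then incubated 3 h in drug-free medium. Intracellular drug measured by LC-MS/MS before and after washout. Retention given as percentage of initially accumulated compound remaining in cells after washout.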

[2] = Cellular uptake in human PMNC at 3 to 20 uM after 3 hrs by LC-MS/MS analysis relative to azithromycin; type: ADME
In short: (§2)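 Cells (primary human BSMC, MDM, NHBE, PMN, T-lymphocytes, NHLF, or NCI-H292 lung carcinoma line) incubated 3 h with 3-20 μM macrolide; extracellular drug removed (PMNs washed through silicone oil, NCI-H292 washed with ice-cold PBS). Intracellular drug quantified by LC-MS/MS; accumulation expressed as % of azithromycin accumulation measured in the same experiment. Azithromycin reference run at 10 μM, normalized to total protein.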

[3] = Cellular uptake in human BSMC at 3 to 20 uM after 3 hrs by LC-MS/MS analysis relative to azithromycin; type: ADME; in short: as §2
[4] = system: NCI-H292; experiment: Cellular uptake in human […] cells at 3 to 20 uM after 3 hrs by LC-MS/MS analysis relative to azithromycin; type: ADME, cell-based; details: nci-h292, 3 h; in short: as §2
[5] = system: NCI-H292; experiment: Cellular uptake in human NCI-H292 cells assessed as compound retention at 3 to 20 uM incubated for 3 hrs followed by drug washout measured after 3 hrs by LC-MS/MS analysis relative to initial drug accumulation; type: ADME, cell-based; details: nci-h292, 3 h; in short: as §1
[6] = Cellular uptake in human NHBE assessed as compound retention at 3 to 20 uM incubated for 3 hrs followed by drug washout measured after 3 hrs by LC-MS/MS analysis relative to initial drug accumulation; type: ADME; in short: as §1
[7] = Cellular uptake in normal human lung fibroblast at 3 to 20 uM after 3 hrs by LC-MS/MS analysis relative to azithromycin; type: ADME; in short: as §2
[8] = Cellular uptake in human T lymphocytes assessed as compound retention at 3 to 20 uM incubated for 3 hrs followed by drug washout measured after 3 hrs by LC-MS/MS analysis relative to initial drug accumulation; type: ADME, cell-based; details: t-cell; in short: as §1
[9] = Cellular uptake in human MDM assessed as compound retention at 3 to 20 uM incubated for 3 hrs followed by drug washout measured after 3 hrs by LC-MS/MS analysis relative to initial drug accumulation; type: ADME; in short: as §1
[10] = Cellular uptake in human BSMC assessed as compound retention at 3 to 20 uM incubated for 3 hrs followed by drug washout measured after 3 hrs by LC-MS/MS analysis relative to initial drug accumulation; type: ADME; in short: as §1
[11] = Cellular uptake in human NHBE at 3 to 20 uM after 3 hrs by LC-MS/MS analysis relative to azithromycin; type: ADME; in short: as §2
[12] = Cellular uptake in human MDM at 3 to 20 uM after 3 hrs by LC-MS/MS analysis relative to azithromycin; type: ADME; in short: as §2
[13] = Cellular uptake in normal human lung fibroblasts assessed as compound retention at 3 to 20 uM incubated for 3 hrs followed by drug washout measured after 3 hrs by LC-MS/MS analysis relative to initial drug accumulation; type: ADME; in short: as §1
[14] = Cellular uptake in human T lymphocytes at 3 to 20 uM after 3 hrs by LC-MS/MS analysis relative to azithromycin; type: ADME, cell-based; details: t-cell; in short: as §2

| SMILES | Drug uptake [1] | Drug uptake [2] | Drug uptake [3] | Drug uptake [4] | Drug uptake [5] | Drug uptake [6] | Drug uptake [7] | Drug uptake [8] | Drug uptake [9] | Drug uptake [10] | Drug uptake [11] | Drug uptake [12] | Drug uptake [13] | Drug uptake [14] |
| --- | --- | --- | --- | --- | --- | --- | --- | --- | --- | --- | --- | --- | --- | --- |
| CCCCCCCC(=O)NCCCN(C)[C@H]1C[C@@H](C)O[C@@H](O[C@@H]2[C@@H](C)[C@H](O[C@H]3C[C@@](C)(OC)[C@@H](O)[C@H](C)O3)[C@@H](C)C(=O)O[C@H](CC)[C@@](C)(O)[C@H](O)[C@@H](C)N(C)C[C@H](C)C[C@@]2(C)O)[C@@H]1O | 85% | 663% | 598% | 457% | 51% | 57% | 1699% | 19% | 100% | 47% | 422% | 1235% | 78% | 460% |
| CC[C@H]1OC(=O)[C@H](C)[C@@H](O[C@H]2C[C@@](C)(OC)[C@@H](O)[C@H](C)O2)[C@H](C)[C@@H](O[C@@H]2O[C@H](C)C[C@H](N(C)C)[C@H]2O)[C@](C)(OC)C[C@@H](C)C(=O)N[C@H](C)[C@@H](O)[C@]1(C)O | 37% | 13% | 5% | 10% | 23% | 16% | 9% | 2% | 8% | 0% | 11% | 11% | 35% | 5% |
| CCCCCCCC(=O)NCCCN1C[C@H](C)C[C@@](C)(O)[C@H](O[C@@H]2O[C@H](C)C[C@H](N(C)C)[C@H]2O)[C@@H](C)[C@H](O[C@H]2C[C@@](C)(OC)[C@@H](O)[C@H](C)O2)[C@@H](C)C(=O)O[C@H](CC)[C@@](C)(O)[C@H](O)[C@H]1C | 77% | 146% | 111% | 207% | 69% | 71% | 122% | 30% | 83% | 57% | 135% | 120% | 84% | 127% |
| CC[C@H]1OC(=O)[C@H](C)[C@@H](O[C@H]2C[C@@](C)(OC)[C@@H](OC(=O)CN(CC)CC)[C@H](C)O2)[C@H](C)[C@@H](O[C@@H]2O[C@H](C)C[C@H](N(C)C)[C@H]2O)[C@](C)(OC)C[C@@H](C)C(=O)N[C@H](C)[C@@H](O)[C@]1(C)O | 74% | 118% | 83% | 121% | 48% | 33% | 256% | 6% | 56% | 27% | 101% | 148% | 63% | 41% |

More lines, now with the values ahead:

| Drug uptake [1] | Drug uptake [2] | Drug uptake [3] | Drug uptake [4] | Drug uptake [5] | Drug uptake [6] | Drug uptake [7] | Drug uptake [8] | Drug uptake [9] | Drug uptake [10] | Drug uptake [11] | Drug uptake [12] | Drug uptake [13] | Drug uptake [14] | SMILES |
| --- | --- | --- | --- | --- | --- | --- | --- | --- | --- | --- | --- | --- | --- | --- |
| 0% | 17% | 9% | 13% | 0% | 0% | 54% | 1% | 3% | 0% | 8% | 28% | 0% | 5% | CC[C@H]1OC(=O)[C@H](C)[C@@H](O)[C@H](C)[C@@H](O)[C@](C)(O)C[C@@H](C)CN(C)[C@H](C)[C@@H](O)[C@]1(C)O [AZITHROMYCIN AGLYCONE] |
| 79% | 100% | 100% | 100% | 77% | 63% | 100% | 38% | 93% | 54% | 100% | 100% | 80% | 100% | CC[C@H]1OC(=O)[C@H](C)[C@@H](O[C@H]2C[C@@](C)(OC)[C@@H](O)[C@H](C)O2)[C@H](C)[C@@H](O[C@@H]2O[C@H](C)C[C@H](N(C)C)[C@H]2O)[C@](C)(O)C[C@@H](C)CN(C)[C@H](C)[C@@H](O)[C@]1(C)O [AZITHROMYCIN] |
| 2% | 36% | 36% | 35% | 1% | 0% | 127% | 2% | 4% | 1% | 25% | 66% | 1% | 16% | CC[C@H]1OC(=O)[C@H](C)[C@@H](O[C@H]2C[C@@](C)(OC)[C@@H](O)[C@H](C)O2)[C@H](C)[C@@H](O[C@@H]2O[C@H](C)C[C@H](N(C)C)[C@H]2O)[C@](C)(OC)C[C@@H](C)C(=O)[C@H](C)[C@@H](O)[C@]1(C)O [CLARITHROMYCIN] |
| 68% | 42% | 75% | 56% | 77% | 74% | 52% | 46% | 81% | 63% | 52% | 79% | 70% | 52% | CC[C@H]1OC(=O)[C@H](C)[C@@H](O)[C@H](C)[C@@H](O[C@@H]2O[C@H](C)C[C@H](N(C)C)[C@H]2O)[C@](C)(O)C[C@@H](C)CN(C)[C@H](C)[C@@H](O)[C@]1(C)O [DESCLADINOSYL AZITHROMYCIN] |
